Measurements reported in ChEMBL document CHEMBL3632537, “Chalcones from Angelica keiskei: Evaluation of Their Heat Shock Protein Inducing Activities” (J Nat Prod, 2015).
Active and inactive are the calls of the source. No cut-off for these calls is given here.

Legend:
L132 (Homo sapiens) [1] = experiment: Upregulation of HSP27 mRNA expression in human L132 cells by RT-PCR analysis
L132 (Homo sapiens) [2] = experiment: Upregulation of HSF1 mRNA expression in human L132 cells by RT-PCR analysis
NCI-H460 = experiment: Induction of hsp25 promoter activity in human NCI-H460 cells at 10 uM measured at 5 hrs by luciferase reporter gene assay relative to control; assay type: functional
Method in brief: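 NCI-H460 human lung cancer cells carrying a luciferase reporter driven by the murine hsp25 promoter. Cells were plated at 1 × 10⁵ per well, grown 24 h, then exposed to 10 μM compound and harvested 5 h later. Lysate luciferase was normalized to β-galactosidase and expressed as fold induction over untreated control. Values are mean ± SD of three independent experiments.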

L132 (Homo sapiens) [3] = experiment: Upregulation of HSP70 protein expression in human L132 cells by Western blot analysis
L132 (Homo sapiens) [4] = experiment: Upregulation of HSP27 protein expression in human L132 cells by Western blot analysis
L132 (Homo sapiens) [5] = experiment: Upregulation of HSF1 protein expression in human L132 cells by Western blot analysis
L132 (Homo sapiens) [6] = experiment: Upregulation of HSP70 mRNA expression in human L132 cells by RT-PCR analysis
L132 (Homo sapiens) [7] = experiment: Upregulation of HSP27 mRNA expression in human L132 cells at 2 uM measured at 3 hrs by RT-PCR analysis relative to control
[8] = Cytotoxicity against human L-132 cells assessed as cell viability at 1 to 8 uM after 12 hrs by MTT assay; assay type: cell-based; settings: l132, 12 h
Method in brief: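 L132 human lung fibroblasts exposed 12 h to 1, 2, 4 or 8 μM; medium swapped for MTT 0.5 mg/mL in PBS, 3 h at 37 °C, formazan dissolved in DMSO, absorbance at 540 nm converted to cell number via calibration curve; viability as ratio to DMSO no-treatment control; mean ± SD of three independent experiments, Student's t test vs untreated.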

L132 (Homo sapiens) [9] = experiment: Upregulation of HSP70 mRNA expression in human L132 cells at 2 uM measured at 3 hrs by RT-PCR analysis relative to control
L132 (Homo sapiens) [10] = experiment: Upregulation of HSP70 protein expression in human L132 cells at 2 uM measured at 6 hrs by Western blot analysis relative to control
L132 (Homo sapiens) [11] = experiment: Upregulation of HSF1 protein expression in human L132 cells at 2 uM measured at 6 hrs by Western blot analysis relative to control
L132 (Homo sapiens) [12] = experiment: Upregulation of HSP27 protein expression in human L132 cells at 2 uM measured at 6 hrs by Western blot analysis relative to control

Row | SMILES | Activity (L132 (Homo sapiens) [1]) | Activity (L132 (Homo sapiens) [2]) | fold change (FC) (NCI-H460) | Activity (L132 (Homo sapiens) [3]) | Activity (L132 (Homo sapiens) [4]) | Activity (L132 (Homo sapiens) [5]) | Activity (L132 (Homo sapiens) [6]) | fold change (FC) (L132 (Homo sapiens) [7]) | Activity [8] | fold change (FC) (L132 (Homo sapiens) [9]) | fold change (FC) (L132 (Homo sapiens) [10]) | fold change (FC) (L132 (Homo sapiens) [11]) | fold change (FC) (L132 (Homo sapiens) [12])
1 | COC(C)(C)/C=C/C/C(C)=C/Cc1c(O)ccc(C(=O)/C=C/c2ccc(O)cc2)c1O | inactive | inactive | 21.9 | inactive | inactive | inactive | inactive |  |  |  |  |  | 
2 | C=C(CCC=C(C)C)C(O)Cc1c(O)ccc(C(=O)/C=C/c2ccc(O)cc2)c1O (racemic) |  |  | 29.2 |  |  |  |  | 1.5 | Non-toxic | 5 | 1.5 | 4.3 | 4.6
3 | CC1=C(O)C(=O)C=C2C1=CC=C1[C@@]2(C)CC[C@@]2(C)[C@@H]3C[C@](C)(C(=O)O)CC[C@]3(C)CC[C@]12C [CELASTROL] |  |  |  |  |  |  |  |  | Toxic |  |  |  | 
